How the values were obtained:
Conditions in all cases: stereoisomer not certain
OR2T2 (Homo sapiens) = OR2T2 (Homo sapiens) (UniProt Q6IF00)
Summary of the method: (§1)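 Each entry records the cell line, G-protein, co-transfected protein and tags used. Methods varied with the source, often transient luciferase assays in mammalian cell lines. A receptor–molecule pair is called responsive (active) if the original authors judged its signal statistically different from baseline and non-responsive (inactive) otherwise.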

OR2T27 (Homo sapiens) = OR2T27 (Homo sapiens) (UniProt Q8NH04)
Summary of the method: as §1

OR2T29 (Homo sapiens) = OR2T29 (Homo sapiens) (UniProt Q8NH02)
Summary of the method: as §1

OR2T3 (Homo sapiens) = OR2T3 (Homo sapiens) (UniProt Q8NH03)
Summary of the method: as §1

OR2T33 (Homo sapiens) = OR2T33 (Homo sapiens) (UniProt Q8NG76)
Summary of the method: as §1

OR2T34 (Homo sapiens) = target: T1, OR2T34 (Homo sapiens) (UniProt Q8NGX1)
T1 sequence (whole entry): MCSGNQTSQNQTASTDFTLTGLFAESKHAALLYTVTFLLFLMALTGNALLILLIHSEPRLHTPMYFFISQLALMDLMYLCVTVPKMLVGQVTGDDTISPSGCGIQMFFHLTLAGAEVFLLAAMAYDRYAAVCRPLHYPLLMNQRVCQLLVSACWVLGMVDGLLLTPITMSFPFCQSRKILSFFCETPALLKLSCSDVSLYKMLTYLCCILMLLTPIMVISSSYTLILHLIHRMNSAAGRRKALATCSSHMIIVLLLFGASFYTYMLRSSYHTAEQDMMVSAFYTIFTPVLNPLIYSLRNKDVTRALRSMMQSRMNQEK
Summary of the method: as §1

OR2T35 (Homo sapiens) = OR2T35 (Homo sapiens) (UniProt Q8NGX2)
Summary of the method: as §1

OR2T4 (Homo sapiens) = target: T2, OR2T4 (Homo sapiens) (UniProt Q8NH00)
T2 sequence (whole entry): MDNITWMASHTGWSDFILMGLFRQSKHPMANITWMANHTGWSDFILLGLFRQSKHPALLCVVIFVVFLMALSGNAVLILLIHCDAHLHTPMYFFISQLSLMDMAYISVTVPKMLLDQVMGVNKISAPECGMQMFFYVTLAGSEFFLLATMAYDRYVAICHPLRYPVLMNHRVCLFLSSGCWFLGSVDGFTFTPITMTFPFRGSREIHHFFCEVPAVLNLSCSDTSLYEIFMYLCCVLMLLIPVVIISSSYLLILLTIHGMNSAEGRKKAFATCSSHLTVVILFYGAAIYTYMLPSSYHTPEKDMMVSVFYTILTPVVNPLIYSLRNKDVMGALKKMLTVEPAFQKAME
Summary of the method: as §1

OR2T5 (Homo sapiens) = OR2T5 (Homo sapiens) (UniProt Q6IEZ7)
Summary of the method: as §1

OR2T6 (Homo sapiens) = OR2T6 (Homo sapiens) (UniProt Q8NHC8)
Summary of the method: as §1

OR2T7 (Homo sapiens) = OR2T7 (Homo sapiens) (UniProt P0C7T2)
Summary of the method: as §1

OR2T2 L104F L262Q = tested on: OR2T2 L104F L262Q
Summary of the method: as §1

OR2T2 L104F = tested on: OR2T2 L104F
Summary of the method: as §1

OR2T2 Q313H = tested on: OR2T2 Q313H
Summary of the method: as §1

OR2T3 L256F = tested on: OR2T3 L256F
Summary of the method: as §1

OR2T3 R298C = tested on: OR2T3 R298C
Summary of the method: as §1

OR2T3 Y109H = tested on: OR2T3 Y109H
Summary of the method: as §1

OR2T5 K13R K41M G45E = tested on: OR2T5 K13R K41M G45E
Summary of the method: as §1

OR2T5 K13R L134F = tested on: OR2T5 K13R L134F
Summary of the method: as §1

OR2T6 C23G = tested on: OR2T6 C23G
Summary of the method: as §1

Measured: odorant receptor agonist call

Sequence of OR2T27 (Homo sapiens) (Q8NH04 whole entry): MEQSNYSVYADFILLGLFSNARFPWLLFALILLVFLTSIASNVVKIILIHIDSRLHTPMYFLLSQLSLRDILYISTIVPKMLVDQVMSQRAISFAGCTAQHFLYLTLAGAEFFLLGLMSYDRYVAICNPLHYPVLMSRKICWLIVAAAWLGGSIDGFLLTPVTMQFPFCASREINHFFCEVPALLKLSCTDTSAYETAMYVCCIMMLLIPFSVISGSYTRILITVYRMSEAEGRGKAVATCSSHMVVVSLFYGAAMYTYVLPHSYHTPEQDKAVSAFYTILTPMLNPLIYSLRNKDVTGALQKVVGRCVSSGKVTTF
Sequence of OR2T29 (Homo sapiens) (Q8NH02 whole entry): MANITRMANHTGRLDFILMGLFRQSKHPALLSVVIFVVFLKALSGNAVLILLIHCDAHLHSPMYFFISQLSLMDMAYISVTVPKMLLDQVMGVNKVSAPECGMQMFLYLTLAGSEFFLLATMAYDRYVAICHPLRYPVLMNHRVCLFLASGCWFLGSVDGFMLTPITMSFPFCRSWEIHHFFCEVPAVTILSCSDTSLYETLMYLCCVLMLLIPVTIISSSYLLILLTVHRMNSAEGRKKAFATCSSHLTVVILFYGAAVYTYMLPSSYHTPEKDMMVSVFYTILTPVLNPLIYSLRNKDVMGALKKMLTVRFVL
Sequence of OR2T3 (Homo sapiens) (Q8NH03 whole entry): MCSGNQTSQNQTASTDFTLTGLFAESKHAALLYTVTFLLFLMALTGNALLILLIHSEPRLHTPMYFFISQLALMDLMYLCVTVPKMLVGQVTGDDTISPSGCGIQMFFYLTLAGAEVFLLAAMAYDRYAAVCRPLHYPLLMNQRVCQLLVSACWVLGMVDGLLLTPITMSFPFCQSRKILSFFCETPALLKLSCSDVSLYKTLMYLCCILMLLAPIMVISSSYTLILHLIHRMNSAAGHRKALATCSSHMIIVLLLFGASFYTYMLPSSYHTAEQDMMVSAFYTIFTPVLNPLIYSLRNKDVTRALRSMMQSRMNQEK
Sequence of OR2T2 (Homo sapiens) (Q6IF00 whole entry): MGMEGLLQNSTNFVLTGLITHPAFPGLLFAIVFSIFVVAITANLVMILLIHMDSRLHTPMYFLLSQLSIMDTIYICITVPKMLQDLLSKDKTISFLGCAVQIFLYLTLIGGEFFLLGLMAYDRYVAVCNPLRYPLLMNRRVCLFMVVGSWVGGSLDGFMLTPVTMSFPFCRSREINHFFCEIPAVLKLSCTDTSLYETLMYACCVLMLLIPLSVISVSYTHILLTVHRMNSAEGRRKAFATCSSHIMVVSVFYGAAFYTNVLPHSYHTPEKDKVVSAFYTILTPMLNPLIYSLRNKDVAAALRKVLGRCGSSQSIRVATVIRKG
Sequence of OR2T35 (Homo sapiens) (Q8NGX2 whole entry): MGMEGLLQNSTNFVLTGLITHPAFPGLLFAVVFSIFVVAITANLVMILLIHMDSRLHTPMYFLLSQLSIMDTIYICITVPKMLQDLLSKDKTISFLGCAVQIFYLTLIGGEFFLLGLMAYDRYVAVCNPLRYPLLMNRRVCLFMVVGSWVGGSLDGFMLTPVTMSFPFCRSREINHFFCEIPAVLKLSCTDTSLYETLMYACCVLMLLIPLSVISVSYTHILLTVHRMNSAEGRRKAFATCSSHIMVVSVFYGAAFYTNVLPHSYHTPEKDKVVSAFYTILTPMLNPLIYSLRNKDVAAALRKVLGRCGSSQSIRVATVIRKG
Sequence of OR2T33 (Homo sapiens) (Q8NG76 whole entry): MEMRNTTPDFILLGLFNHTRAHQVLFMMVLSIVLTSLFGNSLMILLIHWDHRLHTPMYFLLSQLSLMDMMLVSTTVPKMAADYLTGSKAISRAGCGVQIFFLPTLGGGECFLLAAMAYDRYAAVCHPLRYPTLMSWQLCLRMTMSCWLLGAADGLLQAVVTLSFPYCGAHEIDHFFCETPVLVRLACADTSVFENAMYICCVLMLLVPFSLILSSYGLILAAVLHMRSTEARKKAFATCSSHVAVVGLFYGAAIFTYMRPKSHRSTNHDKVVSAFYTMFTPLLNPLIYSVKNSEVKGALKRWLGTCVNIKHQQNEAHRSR
Sequence of OR2T6 (Homo sapiens) (Q8NHC8 whole entry): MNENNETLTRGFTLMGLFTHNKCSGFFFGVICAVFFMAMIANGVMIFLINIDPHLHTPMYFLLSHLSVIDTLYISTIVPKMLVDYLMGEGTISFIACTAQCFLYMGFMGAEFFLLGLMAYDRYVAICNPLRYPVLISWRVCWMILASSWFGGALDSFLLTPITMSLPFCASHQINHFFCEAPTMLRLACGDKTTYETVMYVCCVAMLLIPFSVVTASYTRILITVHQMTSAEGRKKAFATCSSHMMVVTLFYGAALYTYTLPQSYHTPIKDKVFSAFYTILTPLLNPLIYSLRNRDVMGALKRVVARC
Sequence of OR2T5 (Homo sapiens) (Q6IEZ7 whole entry): as the sequence (Q8NH02 whole entry) above, with R13K, Q24R counted along it
Sequence of OR2T3 R298C (as listed by the source, stated change not applied): as the sequence (Q8NH03 whole entry) above, with R298C counted along it
Sequence of OR2T2 L104F (as listed by the source, stated change not applied): as the sequence (Q6IF00 whole entry) above, with L104F counted along it
Sequence of OR2T3 Y109H (as listed by the source, stated change not applied): as the sequence (Q8NH03 whole entry) above, with Y109H counted along it
Sequence of OR2T7 (Homo sapiens) (P0C7T2 whole entry): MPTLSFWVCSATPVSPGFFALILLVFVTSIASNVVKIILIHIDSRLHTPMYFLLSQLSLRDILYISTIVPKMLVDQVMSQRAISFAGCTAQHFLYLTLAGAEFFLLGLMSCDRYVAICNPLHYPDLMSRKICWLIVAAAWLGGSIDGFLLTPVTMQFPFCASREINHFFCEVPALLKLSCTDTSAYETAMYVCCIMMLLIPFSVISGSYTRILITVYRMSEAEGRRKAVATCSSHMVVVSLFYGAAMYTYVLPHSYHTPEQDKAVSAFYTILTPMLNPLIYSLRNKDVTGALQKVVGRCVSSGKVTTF
Sequence of OR2T2 Q313H (as listed by the source, stated change not applied): as the sequence (Q6IF00 whole entry) above, with Q313H counted along it
Sequence of OR2T3 L256F (as listed by the source, stated change not applied): as the sequence (Q8NH03 whole entry) above, with L256F counted along it
Sequence of OR2T6 C23G (as listed by the source, stated change not applied): as the sequence (Q8NHC8 whole entry) above, with C23G counted along it

Cc1c([N+](=O)[O-])c(C)c([N+](=O)[O-])c(C(C)(C)C)c1[N+](=O)[O-]
inactive: OR2T2 (Homo sapiens) | OR2T27 (Homo sapiens) | OR2T29 (Homo sapiens) | OR2T3 (Homo sapiens) | OR2T33 (Homo sapiens) | OR2T34 (Homo sapiens) | OR2T35 (Homo sapiens) | OR2T4 (Homo sapiens) | OR2T5 (Homo sapiens) | OR2T6 (Homo sapiens) | OR2T7 (Homo sapiens)

C=CCOC(=O)Cc1ccccc1
not listed: OR2T7 (Homo sapiens)
inactive: all other assays above

Cc1cccc(C)c1
inactive: OR2T4 (Homo sapiens)

O=Cc1ccccc1
inactive: OR2T34 (Homo sapiens)

COc1ccc(C=O)cc1
inactive: OR2T4 (Homo sapiens)

O=CC=Cc1ccccc1
active: OR2T34 (Homo sapiens)
